Data: ChEMBL document CHEMBL1139060, “4-[6-(2-Aminoethyl)naphthalen-2-yl]benzonitriles are potent histamine H3 receptor antagonists with high CNS penetration” (Bioorg Med Chem Lett, 2007)

How the values were obtained:
[1] = target: Histamine H3 receptor (Rattus norvegicus, UniProt Q9QYN8); experiment: Displacement of [3H]N-alpha-methylhistamine from histamine H3 receptor in rat cortical membranes; format: cell membranes, Membrane
Summary of the method: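 Competitive binding on rat cerebral cortex membranes, displacing the radioligand [3H]N-α-methylhistamine. Ki obtained from pKi. At least 3 independent pKi determinations per compound.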

[2] = target: Histamine H3 receptor (Homo sapiens, UniProt Q9Y5N1); experiment: Displacement of [3H]N-alpha-methylhistamine from human cloned histamine H3 receptor expressed in C6 cells; format: cell-based
Histamine H3 receptor (Homo sapiens, UniProt Q9Y5N1), sequence (Q9Y5N1 whole entry): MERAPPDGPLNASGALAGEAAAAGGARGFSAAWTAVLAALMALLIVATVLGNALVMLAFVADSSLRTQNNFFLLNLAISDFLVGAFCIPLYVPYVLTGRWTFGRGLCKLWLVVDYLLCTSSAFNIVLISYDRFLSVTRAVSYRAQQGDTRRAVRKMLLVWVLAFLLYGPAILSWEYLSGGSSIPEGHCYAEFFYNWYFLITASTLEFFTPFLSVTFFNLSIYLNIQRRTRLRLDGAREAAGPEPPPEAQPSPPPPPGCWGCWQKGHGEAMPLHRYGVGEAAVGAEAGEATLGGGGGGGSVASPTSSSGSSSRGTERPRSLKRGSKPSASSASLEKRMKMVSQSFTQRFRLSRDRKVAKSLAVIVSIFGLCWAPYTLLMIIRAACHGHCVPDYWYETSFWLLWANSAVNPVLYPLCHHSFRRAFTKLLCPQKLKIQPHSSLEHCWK
Summary of the method: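 Radioligand displacement with [3H]N-α-methylhistamine on membranes from C6 cells carrying cloned human H3R. Ki derived from pKi.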

[3] = Half life in rat at 1 mg/kg, iv; format: ADME, organism-based; parameters: dose 1 mg/kg, route intravenous; details: in vivo
[4] = Ratio of drug level in brain to plasma in rat at 5 mg/kg, iv; format: ADME, organism-based; parameters: dose 5 mg/kg, route intravenous
Summary of the method: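 Rats given 5 mg/kg intravenously; brain and plasma drug concentrations measured one hour after dosing and expressed as a brain-to-plasma ratio.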

[5] = Oral bioavailability in rat at 1 mg/kg; format: ADME, organism-based; details: in vivo
[6] = Half life in rat at 1 mg/kg, po; format: ADME, organism-based; parameters: dose 1 mg/kg, route oral; details: in vivo
[7] = AUC (0 to infinity) in rat at 1 mg/kg, po; format: ADME, organism-based; parameters: time infinity, dose 1 mg/kg, route oral; details: plasma
[8] = Volume of distribution in rat at terminal phase at 1 mg/kg, iv; format: ADME, organism-based; parameters: dose 1 mg/kg, route intravenous; details: in vivo, read-out: Vbeta
[9] = Cmax in rat at 1 mg/kg, po; format: ADME, organism-based; parameters: dose 1 mg/kg, route oral; details: in vivo
[10] = AUC (0 to infinity) in rat at 1 mg/kg, iv; format: ADME, organism-based; parameters: time infinity, dose 1 mg/kg, route intravenous; details: plasma

Histamine H3 receptor (Rattus norvegicus, UniProt Q9QYN8), sequence (Q9QYN8 whole entry): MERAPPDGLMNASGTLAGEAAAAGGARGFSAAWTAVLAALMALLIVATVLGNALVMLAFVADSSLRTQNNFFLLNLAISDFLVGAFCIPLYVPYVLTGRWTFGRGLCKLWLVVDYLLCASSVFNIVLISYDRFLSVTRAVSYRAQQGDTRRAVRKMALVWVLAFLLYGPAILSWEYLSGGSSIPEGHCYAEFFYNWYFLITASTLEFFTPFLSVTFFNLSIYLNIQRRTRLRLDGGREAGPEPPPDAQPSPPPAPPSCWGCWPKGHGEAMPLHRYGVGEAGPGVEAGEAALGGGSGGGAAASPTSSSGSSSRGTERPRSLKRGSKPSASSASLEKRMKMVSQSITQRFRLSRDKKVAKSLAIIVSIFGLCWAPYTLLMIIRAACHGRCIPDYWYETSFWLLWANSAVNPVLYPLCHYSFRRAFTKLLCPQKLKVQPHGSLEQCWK

| Compound | Ki [1] [nM] | Ki [2] [nM] | further results |
| --- | --- | --- | --- |
| C[C@@H]1CCCCN1CCc1ccc2cc(-c3ccc(C#N)cc3)ccc2c1 | 141 | 8.71 |  |
| CN(C)CCc1ccc2cc(-c3ccc(C#N)cc3)ccc2c1 | 45.3 | 2.65 |  |
| CCN(CC)CCc1ccc2cc(-c3ccc(C#N)cc3)ccc2c1 | 12.5 | 0.84 |  |
| N#Cc1ccc(-c2ccc3cc(CCN4CC=CC4)ccc3c2)cc1 | 66.1 | 3.31 |  |
| CC[C@@H]1CCCN1CCc1ccc2cc(-c3ccc(C#N)cc3)ccc2c1 | 33.7 | 8.61 |  |
| CN(CCO)CCc1ccc2cc(-c3ccc(C#N)cc3)ccc2c1 | 457 | 10.5 |  |
| C[C@H]1CCCN1CCc1ccc2cc(-c3ccc(C#N)cc3)ccc2c1 | 3.47 | 0.12 |  |
| N#Cc1ccc(-c2ccc3cc(CCN4CCCC4)ccc3c2)cc1 | 6.42 | 0.49 |  |
| C[C@@H]1CCCN1CCCOc1ccc(-c2ccc(C#N)cc2)cc1 | 1.96 | 0.22 |  |
| C[C@@H]1CCCN1CCc1ccc2cc(-c3ccc(C#N)cc3)ccc2c1 | 2.48 | 0.24 | half-life [3]: 6.9 h; Kp [4]: 72; bioavailability [5]: 55%; half-life [6]: 6.5 h; AUC(0-inf) [7]: 890 ng·h/mL; Vd [8]: 6 L/kg; Cmax [9]: 48 ng/mL; AUC(0-inf) [10]: 1640 ng·h/mL |
| CC(C)C1CCCN1CCc1ccc2cc(-c3ccc(C#N)cc3)ccc2c1 (stereo unspecified) | 233 | 27.3 |  |
| CC(C)CC1CCCN1CCc1ccc2cc(-c3ccc(C#N)cc3)ccc2c1 (stereo unspecified) | 465 | 273 |  |
| N#Cc1ccc(-c2ccc3cc(CCN4CCC[C@H]4CF)ccc3c2)cc1 | 9.77 | 0.81 |  |
| C[C@@H]1CCCN1CCc1cc2cc(-c3ccc(C#N)cc3)ccc2o1 |  |  | half-life [3]: 5.3 h; half-life [6]: 5.2 h; AUC(0-inf) [7]: 349 ng·h/mL; Vd [8]: 12 L/kg; Cmax [9]: 29 ng/mL; AUC(0-inf) [10]: 673 ng·h/mL |
| N#Cc1ccc(-c2ccc3cc(CCN4CCC[C@@H]4CO)ccc3c2)cc1 | 42.8 | 2.89 |  |
| N#Cc1ccc(-c2ccc3cc(CCN4CCC[C@H]4CO)ccc3c2)cc1 | 11 | 0.44 |  |
| CN(C)[C@@H]1CCN(CCc2ccc3cc(-c4ccc(C#N)cc4)ccc3c2)C1 | 100 | 20.1 |  |
| N#Cc1ccc(-c2ccc3cc(CCN4CC[C@@H](O)C4)ccc3c2)cc1 | 30.9 | 1.56 |  |
| CN(CCc1ccc2cc(-c3ccc(C#N)cc3)ccc2c1)C(C)(C)C | 27.9 | 1.09 |  |
| CCN(CCc1ccc2cc(-c3ccc(C#N)cc3)ccc2c1)C(C)C | 30.3 | 4.62 |  |
| CC1CCCN1CCc1ccc2cc(-c3ccc(C#N)cc3)ccc2c1 (stereo unspecified) | 1.24 | 0.18 |  |
| CCCN(C)CCc1ccc2cc(-c3ccc(C#N)cc3)ccc2c1 | 25.7 | 2.09 |  |
